According to ChEMBL document CHEMBL1275480, “Role of global regulators and nucleotide metabolism in antibiotic tolerance in Escherichia coli” (2008):

Columns and labels:
[1] = system: Escherichia coli; test: Antimicrobial activity against dnaJ deficient Escherichia coli K-12 BW-25113 assessed as decrease in persistence at 100 ug/ml after 3 hrs by time kill analysis; assay type: functional, K-12 BW25113
How it was run: (§1)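 Keio single-gene deletion strains of E. coli K-12 BW25113 and the parent strain. Cultures: 1 ml LB overnight at 37°C with aeration, then diluted 1:100 into MOPS minimal medium (0.1% succinate, 0.05% Casamino Acids) and grown 5 h to exponential phase (~2 × 10^8 CFU/ml). Challenged 3 h with ciprofloxacin 1 μg/ml, streptomycin 10 μg/ml or ampicillin 100 μg/ml. Samples taken before and after, diluted, spot-plated on LB agar for CFU. Triplicate, standard deviations.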

[2] = system: Escherichia coli; test: Antimicrobial activity against ygfA deficient Escherichia coli K-12 BW-25113 assessed as decrease in persistence at 100 ug/ml after 3 hrs by time kill analysis; assay type: functional, K-12 BW25113; how it was run: as §1
[3] = system: Escherichia coli; test: Antimicrobial activity against dksA deficient Escherichia coli K-12 BW-25113 assessed as decrease in persistence at 100 ug/ml after 3 hrs by time kill analysis; assay type: functional, K-12 BW25113; how it was run: as §1
[4] = system: Escherichia coli; test: Antimicrobial activity against dnaK deficient Escherichia coli K-12 BW-25113 assessed as decrease in persistence at 100 ug/ml after 3 hrs by time kill analysis; assay type: functional, K-12 BW25113; how it was run: as §1
[5] = system: Escherichia coli; test: Antimicrobial activity against apaH deficient Escherichia coli K-12 BW-25113 assessed as survival rate at 10 ug/ml after 6 hrs by time kill analysis
[6] = system: Escherichia coli; test: Antimicrobial activity against surA deficient Escherichia coli K-12 BW-25113 assessed as survival rate at 10 ug/ml after 6 hrs by time kill analysis
[7] = system: Escherichia coli; test: Antimicrobial activity against Escherichia coli K-12 BW-25113 assessed as survival rate at 10 ug/ml after 6 hrs by time kill analysis
[8] = system: Escherichia coli; test: Antimicrobial activity against ygfA deficient Escherichia coli K-12 BW-25113 assessed as decrease in persistence at 10 ug/ml after 3 hrs by time kill analysis relative to wild type; assay type: functional, K-12 BW25113; how it was run: as §1
[9] = system: Escherichia coli; test: Antimicrobial activity against dksA deficient Escherichia coli K-12 BW-25113 assessed as decrease in persistence at 10 ug/ml after 3 hrs by time kill analysis relative to wild type; assay type: functional, K-12 BW25113; how it was run: as §1
[10] = system: Escherichia coli; test: Antimicrobial activity against dnaK deficient Escherichia coli K-12 BW-25113 assessed as decrease in persistence at 10 ug/ml after 3 hrs by time kill analysis; assay type: functional, K-12 BW25113; how it was run: as §1
[11] = system: Escherichia coli; test: Antimicrobial activity against dnaJ deficient Escherichia coli K-12 BW-25113 assessed as decrease in persistence at 10 ug/ml after 3 hrs by time kill analysis; assay type: functional, K-12 BW25113; how it was run: as §1
[12] = system: Escherichia coli; test: Antimicrobial activity against yigB deficient Escherichia coli K-12 BW-25113 assessed as decrease in persistence at 10 ug/ml after 3 hrs by time kill analysis relative to wild type; assay type: functional, K-12 BW25113; how it was run: as §1

## CC1(C)S[C@@H]2[C@H](NC(=O)[C@H](N)c3ccccc3)C(=O)N2[C@H]1C(=O)O [AMPICILLIN]
[1]
  fold change (FC): 46
[2]
  fold change (FC): 82
[3]
  fold change (FC): 40
[4]
  fold change (FC): 13

## CC1COc2c(N3CCN(C)CC3)c(F)cc3c(=O)c(C(=O)O)cn1c23 (configuration not stated) [OFLOXACIN]
[5]
  Activity: 1.7%
[6]
  Activity: 3.3%
[7]
  Activity: 1.3%

## CN[C@@H]1[C@H](O[C@H]2[C@H](O[C@H]3[C@H](O)[C@@H](O)[C@H](N=C(N)N)[C@@H](O)[C@@H]3N=C(N)N)O[C@@H](C)[C@]2(O)C=O)O[C@@H](CO)[C@H](O)[C@H]1O [STREPTOMYCIN]
[8]
  fold change (FC): 3
[9]
  fold change (FC): 6
[10]
  fold change (FC): 66
[11]
  fold change (FC): 87
[12]
  fold change (FC): 10
